# Assay results as given in ChEMBL document CHEMBL4665633, “Cereblon versus VHL: Hijacking E3 ligases against each other using PROTACs” (Bioorg Med Chem, 2019).
# Activity calls are given as the source filed them. The rule behind the calls is not given here.
# Key:
# Assay type in all cases: cell-based
# [1] = target: T1, Protein cereblon/von Hippel-Lindau disease tumor suppressor (Homo sapiens, UniProt P40337+Q96SW2); experiment: Protac activity at VHL/CRBN in human HeLa cells assessed as pVHL19 protein abundance at 500 nM after 4 hrs by Western blot analysis relative to DMSO
# In short: (§1)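 HeLa cells (5 × 10⁵, DMEM + 10% FBS, 37 °C, 5% CO₂, ≤30 passages) seeded overnight, then treated 4 h with compound at single or graded concentrations (0.1% v/v DMSO final). RIPA lysates equalised by Bradford; SDS-PAGE and anti-CRBN/anti-VHL immunoblots; bands normalised to β-tubulin and expressed as % of mean DMSO vehicle. DC₅₀ from fit of band intensity versus log[concentration].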
# Target sequence in this assay (P40337 whole entry, looked up): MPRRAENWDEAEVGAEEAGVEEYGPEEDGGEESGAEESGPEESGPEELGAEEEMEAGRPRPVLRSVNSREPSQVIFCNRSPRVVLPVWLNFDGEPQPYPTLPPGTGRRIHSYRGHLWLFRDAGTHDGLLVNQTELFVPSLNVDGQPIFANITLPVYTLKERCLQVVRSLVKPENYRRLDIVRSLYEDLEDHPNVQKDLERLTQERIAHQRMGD
# Target sequence in this assay (Q96SW2 whole entry, looked up): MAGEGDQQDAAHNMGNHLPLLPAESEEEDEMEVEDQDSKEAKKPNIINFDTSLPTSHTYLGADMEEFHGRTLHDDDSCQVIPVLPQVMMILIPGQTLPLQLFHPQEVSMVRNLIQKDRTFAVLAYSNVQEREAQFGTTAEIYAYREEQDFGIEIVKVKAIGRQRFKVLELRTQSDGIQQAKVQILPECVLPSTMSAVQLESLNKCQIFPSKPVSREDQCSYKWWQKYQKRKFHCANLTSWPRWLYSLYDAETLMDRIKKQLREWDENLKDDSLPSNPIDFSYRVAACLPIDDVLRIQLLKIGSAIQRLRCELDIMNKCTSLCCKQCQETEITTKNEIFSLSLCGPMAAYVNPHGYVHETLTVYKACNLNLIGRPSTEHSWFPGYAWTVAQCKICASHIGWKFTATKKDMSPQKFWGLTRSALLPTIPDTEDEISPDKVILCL
# [2] = target: T1, Protein cereblon/von Hippel-Lindau disease tumor suppressor; experiment: Protac activity at VHL/CRBN in human HeLa cells assessed as CRBN protein abundance at 1 uM after 4 hrs by Western blot analysis relative to DMSO
# In short: (§2)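 HeLa cells seeded overnight, then exposed to 1 µM compound (0.1% v/v DMSO final) over a time course. Cells were DPBS-washed and RIPA-lysed with protease inhibitors and benzonase; equal protein was loaded. Immunoblots for CRBN and VHL isoforms were quantified against β-tubulin and reported relative to the averaged 0.1% DMSO vehicle.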
# Target sequence in this assay (P40337 whole entry, looked up): as the sequence (P40337 whole entry, looked up) above
# Target sequence in this assay (Q96SW2 whole entry, looked up): as the sequence (Q96SW2 whole entry, looked up) above
# [3] = target: T1, Protein cereblon/von Hippel-Lindau disease tumor suppressor; experiment: Protac activity at VHL/CRBN in HEK293 cells assessed as CRBN protein abundance at 5000 nM after 4 hrs by Western blot analysis relative to DMSO
# In short: (§3)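 HEK293 cells (DMEM, 10% FBS, penicillin/streptomycin, L-glutamine; 37 °C, 5% CO2; ≤30 passages) seeded at 1 × 10⁶ per well overnight, then treated with compound at 0.1% v/v final DMSO. Cells were lysed in RIPA with protease inhibitors and benzonase, then clarified. Equal Bradford-quantified protein was immunoblotted for CRBN/VHL. Bands were normalised to β-tubulin and expressed as % of mean 0.1% DMSO vehicle.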
# Target sequence in this assay (P40337 whole entry, looked up): as the sequence (P40337 whole entry, looked up) above
# Target sequence in this assay (Q96SW2 whole entry, looked up): as the sequence (Q96SW2 whole entry, looked up) above
# [4] = target: T1, Protein cereblon/von Hippel-Lindau disease tumor suppressor; experiment: Protac activity at VHL/CRBN in human HeLa cells assessed as pVHL19 protein abundance at 100 nM after 4 hrs by Western blot analysis relative to DMSO; in short: as §1
# Target sequence in this assay (P40337 whole entry, looked up): as the sequence (P40337 whole entry, looked up) above
# Target sequence in this assay (Q96SW2 whole entry, looked up): as the sequence (Q96SW2 whole entry, looked up) above
# [5] = target: T1, Protein cereblon/von Hippel-Lindau disease tumor suppressor; experiment: Protac activity at VHL/CRBN in human HeLa cells assessed as pVHL30 protein abundance at 50 nM after 4 hrs by Western blot analysis relative to DMSO; in short: as §1
# Target sequence in this assay (P40337 whole entry, looked up): as the sequence (P40337 whole entry, looked up) above
# Target sequence in this assay (Q96SW2 whole entry, looked up): as the sequence (Q96SW2 whole entry, looked up) above
# [6] = target: T1, Protein cereblon/von Hippel-Lindau disease tumor suppressor; experiment: Protac activity at VHL/CRBN in HEK293 cells assessed as CRBN protein abundance at 10000 nM after 4 hrs by Western blot analysis relative to DMSO; in short: as §3
# Target sequence in this assay (P40337 whole entry, looked up): as the sequence (P40337 whole entry, looked up) above
# Target sequence in this assay (Q96SW2 whole entry, looked up): as the sequence (Q96SW2 whole entry, looked up) above
# [7] = target: T1, Protein cereblon/von Hippel-Lindau disease tumor suppressor; experiment: Protac activity at VHL/CRBN in HEK293 cells assessed as induction of VHL degradation at 1 uM after 1 to 24 hrs by Western blot analysis; settings: time hrs 1-24
# [8] = target: T1, Protein cereblon/von Hippel-Lindau disease tumor suppressor; experiment: Protac activity at VHL/CRBN in HEK293 cells assessed as pVHL19 protein abundance at 5 nM after 4 hrs by Western blot analysis relative to DMSO; in short: as §3
# [9] = target: T1, Protein cereblon/von Hippel-Lindau disease tumor suppressor; experiment: Protac activity at VHL/CRBN in human HeLa cells assessed as pVHL19 protein abundance at 1 uM after 8 hrs by Western blot analysis relative to DMSO; in short: as §2
# [10] = target: T1, Protein cereblon/von Hippel-Lindau disease tumor suppressor; experiment: Protac activity at VHL/CRBN in human HeLa cells assessed as CRBN protein abundance at 10000 nM after 4 hrs by Western blot analysis relative to DMSO; in short: as §1
# [11] = target: T1, Protein cereblon/von Hippel-Lindau disease tumor suppressor; experiment: Protac activity at VHL/CRBN in HEK293 cells assessed as CRBN protein abundance at 5 nM after 4 hrs by Western blot analysis relative to DMSO; in short: as §3
# [12] = target: T1, Protein cereblon/von Hippel-Lindau disease tumor suppressor; experiment: Protac activity at VHL/CRBN in HEK293 cells assessed as pVHL30 protein abundance at 100 nM after 4 hrs by Western blot analysis relative to DMSO; in short: as §3
# [13] = target: T1, Protein cereblon/von Hippel-Lindau disease tumor suppressor; experiment: Protac activity at VHL/CRBN in HEK293 cells assessed as CRBN protein abundance at 1 uM after 2 hrs by Western blot analysis relative to DMSO; in short: as §3
# [14] = target: T1, Protein cereblon/von Hippel-Lindau disease tumor suppressor; experiment: Protac activity at VHL/CRBN in HEK293 cells assessed as pVHL30 protein abundance at 10 nM after 4 hrs by Western blot analysis relative to DMSO; in short: as §3
# [15] = target: T1, Protein cereblon/von Hippel-Lindau disease tumor suppressor; experiment: Protac activity at VHL/CRBN in HEK293 cells assessed as pVHL30 protein abundance at 10000 nM after 4 hrs by Western blot analysis relative to DMSO; in short: as §3
# [16] = target: T1, Protein cereblon/von Hippel-Lindau disease tumor suppressor; experiment: Protac activity at VHL/CRBN in HEK293 cells assessed as pVHL19 protein abundance at 1 uM after 8 hrs by Western blot analysis relative to DMSO; in short: as §3
# [17] = target: T1, Protein cereblon/von Hippel-Lindau disease tumor suppressor; experiment: Protac activity at VHL/CRBN in human HeLa cells assessed as pVHL19 protein abundance at 10 nM after 4 hrs by Western blot analysis relative to DMSO; in short: as §1
# [18] = target: T1, Protein cereblon/von Hippel-Lindau disease tumor suppressor; experiment: Protac activity at VHL/CRBN in HEK293 cells assessed as pVHL19 protein abundance at 1 uM after 4 hrs by Western blot analysis relative to DMSO; in short: as §3
# [19] = target: T1, Protein cereblon/von Hippel-Lindau disease tumor suppressor; experiment: Protac activity at VHL/CRBN in HEK293 cells assessed as pVHL30 protein abundance at 1 uM after 2 hrs by Western blot analysis relative to DMSO; in short: as §3
# [20] = target: T1, Protein cereblon/von Hippel-Lindau disease tumor suppressor; experiment: Protac activity at VHL/CRBN in human HeLa cells assessed as CRBN protein abundance at 50 nM after 4 hrs by Western blot analysis relative to DMSO; in short: as §1
# [21] = target: T1, Protein cereblon/von Hippel-Lindau disease tumor suppressor; experiment: Protac activity at VHL/CRBN in human HeLa cells assessed as induction of VHL degradation at 1 uM after 1 to 24 hrs by Western blot analysis; settings: time hrs 1-24; in short: as §2
# [22] = target: T1, Protein cereblon/von Hippel-Lindau disease tumor suppressor; experiment: Protac activity at VHL/CRBN in HEK293 cells assessed as CRBN protein abundance at 1 uM after 8 hrs by Western blot analysis relative to DMSO; in short: as §3
# [23] = target: T1, Protein cereblon/von Hippel-Lindau disease tumor suppressor; experiment: Protac activity at VHL/CRBN in human HeLa cells assessed as pVHL19 protein abundance at 5 nM after 4 hrs by Western blot analysis relative to DMSO; in short: as §1
# [24] = target: T1, Protein cereblon/von Hippel-Lindau disease tumor suppressor; experiment: Protac activity at VHL/CRBN in human HeLa cells assessed as CRBN protein abundance at 1 uM after 12 hrs by Western blot analysis relative to DMSO; in short: as §2
# [25] = target: T1, Protein cereblon/von Hippel-Lindau disease tumor suppressor; experiment: Protac activity at VHL/CRBN in HEK293 cells assessed as CRBN protein abundance at 100 nM after 4 hrs by Western blot analysis relative to DMSO; in short: as §3
# [26] = target: T1, Protein cereblon/von Hippel-Lindau disease tumor suppressor; experiment: Protac activity at VHL/CRBN in HEK293 cells assessed as pVHL30 protein abundance at 1 uM after 4 hrs by Western blot analysis relative to DMSO; in short: as §3
# [27] = target: T1, Protein cereblon/von Hippel-Lindau disease tumor suppressor; experiment: Protac activity at VHL/CRBN in human HeLa cells assessed as induction of VHL degradation at 1 uM after 4 hrs by Western blot analysis; in short: as §1
# [28] = target: T1, Protein cereblon/von Hippel-Lindau disease tumor suppressor; experiment: Protac activity at VHL/CRBN in human HeLa cells assessed as induction of CRBN degradation after 4 hrs by Western blot analysis; in short: as §1
# Target sequence in this assay (P40337 whole entry): as the sequence (P40337 whole entry, looked up) above
# Target sequence in this assay (Q96SW2 whole entry): as the sequence (Q96SW2 whole entry, looked up) above
# [29] = target: T1, Protein cereblon/von Hippel-Lindau disease tumor suppressor; experiment: Protac activity at VHL/CRBN in HEK293 cells assessed as pVHL30 protein abundance at 1000 nM after 4 hrs by Western blot analysis relative to DMSO; in short: as §3
# [30] = target: T1, Protein cereblon/von Hippel-Lindau disease tumor suppressor; experiment: Protac activity at VHL/CRBN in HEK293 cells assessed as pVHL19 protein abundance at 50 nM after 4 hrs by Western blot analysis relative to DMSO; in short: as §3
compound,measurement,setting,value
Cc1ncsc1-c1ccc(CNC(=O)[C@@H]2C[C@@H](O)CN2C(=O)[C@@H](NC(=O)COCCCCCOCCOCCCCCOCC(=O)NCCNc2cccc3c2C(=O)N(C2CCC(=O)NC2=O)C3=O)C(C)(C)C)cc1 (stereo not given in full),Activity,[1],106%
same,Activity,[2],19%
same,Activity,[3],25%
same,Activity,[4],108%
same,Activity,[5],79%
same,Activity,[6],66%
same,Activity,[7],inactive
same,Activity,[8],108%
same,Activity,[9],100%
same,Activity,[10],86%
same,Activity,[11],102%
same,Activity,[12],124%
same,Activity,[13],9%
same,Activity,[14],135%
same,Activity,[15],128%
same,Activity,[16],105%
same,Activity,[17],95%
same,Activity,[18],101%
same,Activity,[19],87%
same,Activity,[20],72%
same,Activity,[21],inactive
same,Activity,[22],2%
same,Activity,[23],87%
same,Activity,[24],12%
same,Activity,[25],63%
same,Activity,[26],98%
same,Activity,[27],inactive
same,DC50,[28],200 nM
same,Activity,[29],127%
same,Activity,[30],111%
